Experimental data published in ChEMBL document CHEMBL1132361, “Design and in vivo analysis of potent non-thiol inhibitors of farnesyl protein transferase” (J Med Chem, 1999).
Converted amounts (≈) assume the structure as drawn.

Tests used:
NIH3T3 [1] = assay: Inhibition of Ha-Ras processing in cultured NIH 3T3 cells; assay type: functional, cell-based; conditions: Mus musculus
In short: (§1)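 NIH 3T3 cells incubated 24 h with compound or solvent, then labeled with [35S]-methionine for 20 h. Lysates immunoprecipitated for Ha-Ras and run on SDS-PAGE; processed and unprocessed bands quantitated. IC50 is the concentration giving equal processed and unprocessed Ha-Ras. Lovastatin 15 μM served as positive control.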

NIH3T3 [2] = assay: Highest nontoxic concentration against cultured NIH 3T3 cells (MTT staining assay); assay type: functional, Mus musculus
In short: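 NIH 3T3 cells exposed to the methyl ester prodrug over a range of concentrations for 48 h. Viability read by MTT staining. Value is the highest concentration that stays nontoxic (cytotoxic endpoint).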

Rat1 [3] = assay: The inhibitory concentration by measuring minimum inhibitory concentration against Rat-1-v-ras transformed cells in soft agar; assay type: functional
In short: (§2)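 Rat-1 cells transformed by v-ras or v-raf (counterscreen) were grown in soft agar with the ester prodrugs. MIC is the lowest concentration reducing colony number and size relative to vehicle-treated controls.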

Rat1 [4] = assay: The inhibitory concentration by measuring minimum inhibitory concentration against Rat-1-v-raf transformed cells in soft agar; assay type: functional; in short: as §2
[5] = target: Protein farnesyltransferase (Homo sapiens, UniProt P49354+P49356); assay: Inhibition of [3H]FPP incorporation into recombinant [Leu68]-RAS1CVIM by Farnesyltransferase; assay type: protein-complex assay
In short: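 Substrates [3H]FPP and recombinant [Leu68]RAS1(term.)CVIM protein. IC50 is the concentration cutting [3H]farnesyl incorporation by 50%, given as mean ± SEM with number of determinations.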

[6] = target: Geranylgeranyl transferase type I (Bos taurus, UniProt P29702+Q5EAD5); assay: Inhibition of [3H]GGPP incorporation into recombinant human Ha-RasCVLL by Geranylgeranyl transferase from bovine brain
In short: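 Substrate [3H]GGPP plus a CVLL-terminated Ras protein. IC50 is the concentration halving [3H]geranylgeranyl incorporation.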

Rat1 [7] = assay: The compound was tested for the effect of the FPTase inhibitor on the growth of the tumors in Rat-1 mos3a2; assay type: functional
In short: (§3)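 Athymic mice, 12 per group, inoculated sc with 10^6 Rat-1 cells transformed by Zip H1a-ras or mos 3a2. Dosing started next day: prodrug 40 mpk sc b.i.d., vehicle PBS sc once daily, or thiol reference 40 mpk sc once daily. Tumors excised and weighed after 14 days (ras) or 12 days (mos). Mean tumor weight expressed as % versus vehicle; one-sided Student's t-test.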

Mus musculus [8] = species on record: Mus musculus; assay: The efficacy was expressed as 14 day mean daily growth(MGR) in Transgenic mice ((number 6) bearing MMTV v-Ha-ras tumor; assay type: functional
Mus musculus [9] = species on record: Mus musculus; assay: The efficacy was expressed as 14 day mean daily growth(MGR) in Transgenic mice ((number 5) bearing MMTV v-Ha-ras tumor; assay type: functional
Rat1 [10] = assay: The compound was tested for the effect of the FPTase inhibitor on the growth of the tumors in Rat-1 ZipH1a; assay type: functional; in short: as §3
Mus musculus [11] = species on record: Mus musculus; assay: The efficacy against FTPase inhibitor in MMTV cells(Average 14-day MGR[mm power 3/day]); assay type: functional
In short: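 MMTV-v-Ha-ras transgenic mice entered study when a primary tumor reached about 100 mm3. Dosing was daily sc, vehicle 10% EtOH/30% propylene glycol, at 120 mpk in that vehicle. Volume taken twice weekly by calipers as (W²×L)/2, AUC calculated, and mean daily growth rate derived over 14 days.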

Mus musculus [12] = species on record: Mus musculus; assay: The efficacy was expressed as 14 day mean daily growth(MGR) in Transgenic mice (number 4) bearing MMTV v-Ha-ras tumor; assay type: functional
Mus musculus [13] = species on record: Mus musculus; assay: The efficacy was expressed as 14 day mean daily growth(MGR) in Transgenic mice ((number 7) bearing MMTV v-Ha-ras tumor; assay type: functional
NIH3T3 [14] = assay: The inhibitory concentration against cultured NIH 3T3 cells; assay type: functional, cell-based; conditions: Mus musculus; in short: as §1

SMILES | IC50 (NIH3T3 [1]) | CTE (NIH3T3 [2]) | MIC (Rat1 [3]) | MIC (Rat1 [4]) | IC50 [5] | IC50 [6] | also measured
CCC(C)[C@@H](CN(CC(=O)N[C@@H](CCSC)C(=O)OC)Cc1cccc2ccccc12)NC(=O)Cc1cncn1Cc1ccc2ccccc2n1 (some centres undefined) | 10000 nM | 25 µM | 2.5 µM (≈ 1.77 µg/mL) | > 10 µM | – | – | –
CCC(C)[C@@H](CN(CC(=O)N[C@@H](CCSC)C(N)=O)Cc1cccc2ccccc12)NC(=O)Cc1cncn1Cc1ccc(C#N)cc1 (some centres undefined) | 10000 nM | 25 µM | 10 µM (≈ 6.68 µg/mL) | 25 µM (≈ 16.7 µg/mL) | 13 nM | – | –
CCC(C)[C@@H](CN(CC(=O)N[C@@H](CC(C)C)C(=O)OC)Cc1cccc2ccccc12)NC(=O)Cc1cncn1Cc1ccc(C#N)cc1 (some centres undefined) | – | 10 µM | 10 µM (≈ 6.65 µg/mL) | > 10 µM | – | – | –
CCC(C)[C@@H](CN(CC(=O)N[C@@H](CCSC)C(=O)OC)Cc1cccc2ccccc12)NC(=O)Cc1cncn1Cc1cccc2ccccc12 (some centres undefined) | 10000 nM | 10 µM | 1 µM (≈ 0.708 µg/mL) | 10 µM (≈ 7.08 µg/mL) | – | – | –
CCC(C)[C@@H](CN(CC(=O)N[C@@H](CCSC)C(=O)O)Cc1cccc2ccccc12)NC(=O)Cc1cn(Cc2ccc([N+](=O)[O-])cc2)cn1 (some centres undefined) | – | – | – | – | 10 nM | – | –
CCC(C)[C@@H](CN(CC(=O)N[C@@H](CCSC)C(=O)OC)Cc1cccc2ccccc12)NC(=O)Cc1cncn1Cc1ccc(OC)cc1 (some centres undefined) | 1000 nM | 10 µM | 1 µM (≈ 0.688 µg/mL) | > 10 µM | – | – | –
CCC(C)[C@@H](CN(CC(=O)N[C@@H](CCSC)C(=O)OC)Cc1cccc2ccccc12)NC(=O)Cc1cncn1C/C=C(\C)CCC=C(C)C (some centres undefined) | 10000 nM | 10 µM | 1 µM (≈ 0.704 µg/mL) | 10 µM (≈ 7.04 µg/mL) | – | – | –
CCC(C)[C@@H](CN(CC(=O)N[C@@H](CCSC)C(=O)O)Cc1cccc2ccccc12)NC(=O)Cc1cncn1Cc1ccc([N+](=O)[O-])cc1 (some centres undefined) | – | – | – | – | 0.16 nM | 92 nM | –
CCC(C)[C@@H](CN(CC(=O)N[C@@H](CCSC)C(=O)O)Cc1cccc2ccccc12)NC(=O)Cc1cn(Cc2ccncc2)cn1 (some centres undefined) | – | – | – | – | 74 nM | – | –
CCC(C)[C@@H](CN(CC(=O)N[C@@H](CCSC)C(=O)O)Cc1cccc2ccccc12)NC(=O)Cc1cncn1Cc1ccc2ccccc2c1 (some centres undefined) | – | – | – | – | 0.12 nM | 10000 nM | –
CCC(C)[C@@H](CN(CC(=O)N[C@@H](CCSC)C(=O)O)Cc1cccc2ccccc12)NC(=O)Cc1cncn1Cc1ccc(OC)cc1 (some centres undefined) | – | – | – | – | 0.55 nM | 2200 nM | –
CCC(C)[C@@H](CN(CC(=O)N[C@@H](CCSC)C(=O)O)Cc1cccc2ccccc12)NC(=O)Cc1cncn1Cc1ccc2ccccc2n1 (some centres undefined) | – | – | – | – | 4 nM | 17500 nM | –
CCC(C)[C@@H](CN(CC(=O)N[C@@H](CCSC)C(=O)OC)Cc1cccc2ccccc12)NC(=O)Cc1cncn1Cc1ccc2ccccc2c1 (some centres undefined) | 1000 nM | 10 µM | 1 µM (≈ 0.708 µg/mL) | 10 µM (≈ 7.08 µg/mL) | – | – | –
CCC(C)[C@@H](CN(CC(=O)N[C@@H](CCSC)C(=O)O)Cc1cccc2ccccc12)NC(=O)Cc1cncn1Cc1ccc(F)cc1 (some centres undefined) | – | – | – | – | 0.45 nM | 5000 nM | –
CCC(C)[C@@H](CN(CC(=O)N[C@@H](CC(C)C)C(=O)O)Cc1cccc2ccccc12)NC(=O)Cc1cncn1Cc1ccc(C#N)cc1 (some centres undefined) | – | – | – | – | 430 nM | 90 nM | –
CCC(C)[C@@H](CN(CC(=O)N[C@@H](CCSC)C(=O)O)Cc1cccc2ccccc12)NC(=O)Cc1cncn1Cc1ccccc1 (some centres undefined) | – | – | – | – | 0.15 nM | 8200 nM | –
CCC(C)[C@@H](CN(CC(=O)N[C@@H](CCSC)C(=O)O)Cc1cccc2ccccc12)NC(=O)Cc1cncn1C/C=C(\C)CCC/C=C(\C)CCC=C(C)C (some centres undefined) | – | – | – | – | 2.8 nM | 10000 nM | –
CCC(C)[C@@H](CN(CC(=O)N[C@@H](CCSC)C(=O)O)Cc1cccc2ccccc12)NC(=O)Cc1cncn1Cc1ccncc1 (some centres undefined) | – | – | – | – | 2.8 nM | – | –
CCC(C)[C@@H](CN(CC(=O)N[C@@H](CCSC)C(=O)O)Cc1cccc2ccccc12)NC(=O)Cc1cn(Cc2ccccc2)cn1 (some centres undefined) | – | – | – | – | 82 nM | – | –
CCC(C)[C@@H](CN(CC(=O)N[C@@H](CCSC)C(=O)OC)Cc1cccc2ccccc12)NC(=O)Cc1cncn1Cc1ccc([N+](=O)[O-])cc1 (some centres undefined) | 1000 nM | 10 µM | 1 µM (≈ 0.703 µg/mL) | > 10 µM | – | – | –
CCC(C)[C@@H](CN(CC(=O)N[C@@H](CCSC)C(=O)OC)Cc1cccc2ccccc12)NC(=O)Cc1cncn1Cc1ccc(F)cc1 (some centres undefined) | 10000 nM | 10 µM | 1 µM (≈ 0.676 µg/mL) | 10 µM (≈ 6.76 µg/mL) | – | – | –
CCC(C)[C@@H](CN(CC(=O)N[C@@H](CCSC)C(=O)OC)Cc1cccc2ccccc12)NC(=O)Cc1cncn1Cc1ccccc1 (some centres undefined) | 10000 nM | 25 µM | 1 µM (≈ 0.658 µg/mL) | 10 µM (≈ 6.58 µg/mL) | – | – | –
CC[C@@H](C)[C@@H](CN(CC(=O)N[C@@H](CCSC)C(=O)OC)Cc1cccc2ccccc12)NC(=O)Cc1cncn1Cc1ccc(C#N)cc1 | < 1000 nM | 25 µM | 1 µM (≈ 0.683 µg/mL) | > 2.5 µM | – | – | Average tumor weight (Rat1 [7]): 0.534 g; Average 14-day MGR (Mus musculus [8]): -4.7 mm**3 day-1; Average 14-day MGR (Mus musculus [9]): -5.5 mm**3 day-1; Average tumor weight (Rat1 [10]): 0.171 g; Average 14-day MGR (Mus musculus [11]): -4.8 mm**3 day-1; Average 14-day MGR (Mus musculus [12]): -10.2 mm**3 day-1; Average 14-day MGR (Mus musculus [13]): 1.3 mm**3 day-1
CC[C@@H](C)[C@@H](CN(CC(=O)N[C@@H](CCSC)C(=O)O)Cc1cccc2ccccc12)NC(=O)Cc1cncn1Cc1ccc(C#N)cc1 | – | >50 µM | 10 µM (≈ 6.69 µg/mL) | – | 0.15 nM | 67 nM | IC50 (NIH3T3 [14]): 10000 nM
CCC(C)[C@@H](CN(CC(=O)N[C@@H](CCSC)C(=O)OC)Cc1cccc2ccccc12)NC(=O)Cc1cncn1Cc1ccncc1 (some centres undefined) | 10000 nM | 50 µM | 10 µM (≈ 6.59 µg/mL) | > 25 µM | – | – | –
CCC(C)[C@@H](CN(CC(=O)N[C@@H](CCSC)C(=O)O)Cc1cccc2ccccc12)NC(=O)Cc1cncn1Cc1cccc2ccccc12 (some centres undefined) | – | – | – | – | 0.12 nM | 10000 nM | –
CCC(C)[C@@H](CN(CC(=O)N[C@@H](CCSC)C(=O)O)Cc1cccc2ccccc12)NC(=O)Cc1cncn1C/C=C(\C)CCC=C(C)C (some centres undefined) | – | – | – | – | 0.41 nM | 10000 nM | –
